Results reported in ChEMBL document CHEMBL1124457, “In vitro antiproliferative activity of 4-substituted 2-(2-hydroxyphenyl)thiazolines on murine leukemia cells” (J Med Chem, 1989).
In brackets after ≈: the same amount, converted by molar mass.

How the values were obtained:
L1210 [1] = experiment: Percent viability against L1210 leukemic cells 48 hr after compound addition at 100 uM concentration; assay type: functional, Mus musculus
Method in brief: (§1)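 Leukemia cells in RPMI 1640 with 10% defined equine serum and Mopes-Hepes buffer (pH 7.40). Compound added from DMSO stock. Viable cells scored by trypan blue exclusion 48 h after compound addition.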

L1210 [2] = experiment: Antiproliferative activity of compound expressed as concentration that inhibits 50% of growth of L1210 leukemic cell suspension from 24 to 48 hr after compound addition.; assay type: functional, cell-based; conditions: Mus musculus
Method in brief: (§2)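 Cells grown in RPMI 1640 with L-glutamine, 10% defined equine serum, 2% Mopes-Hepes buffer (pH 7.40), penicillin and streptomycin. Tested in log phase (0.5 × 10^5–2 × 10^6 cells/mL), in duplicate. Compound given as 10-µL DMSO stock (one ester in ethanol), with solvent-spiked controls.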

P388 [3] = experiment: Antiproliferative activity of compound expressed as concentration that inhibits 50% of growth of P388 leukemic cell suspension from 24 to 48 hr after compound addition; assay type: functional, cell-based; conditions: Mus musculus; method in brief: as §2
P388 [4] = experiment: Percent viability against P388 leukemic cells 48 hr after compound addition at 100 uM concentration; assay type: functional, Mus musculus; method in brief: as §1
L1210 [5] = experiment: Percent viability against L1210 leukemic cells 48 hr after compound addition at 100 uM; assay type: functional, Mus musculus; method in brief: as §1
L1210 [6] = experiment: Percent viability against L1210 leukemic cells at 50 uM; assay type: functional, Mus musculus
L1210 [7] = experiment: Percent viability against L1210 leukemic cells at 0 uM; assay type: functional, Mus musculus
P388 [8] = experiment: Percent viability against P388 leukemic cells 48 hr after compound addition at 100 uM; assay type: functional, Mus musculus; method in brief: as §1
[9] = Partition ratio in 1-octanol / phosphate-buffered saline system.; assay type: physicochemical; conditions: buffer
Method in brief: (§3)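 Compound film was left by evaporating an alcohol solution under nitrogen. 5 mL each of 1-octanol and PBS (pH 7.1) were added, sealed under nitrogen and agitated 3 h at 27 °C. Each layer was measured by absorbance at 247 nm against Beer's plots (1.25–10 or 3.25–50 μM).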

L1210 [10] = experiment: Percent viability against L1210 leukemic cells at 200 uM; assay type: functional, Mus musculus
[11] = Solubility in phosphate-buffered saline (PBS) at pH 7.1; assay type: physicochemical
L1210 [12] = experiment: Percent of control growth in L1210 cells by addition of 100 uM compound as […] chelate (FeCl3); assay type: functional, Mus musculus
Method in brief: (§4)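 In L1210 iron-reversal runs, FeCl3 aqueous stock was premixed 1:1 molar with chelator stock until an intense purple colour developed, then added to the cells. Growth was compared with chelator alone, FeCl3 alone and DMSO alone. Cells were counted electronically and growth read 48 h after ligand addition as % of control ± SE.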

L1210 [13] = experiment: Percent viability against L1210 leukemic cells at 100 uM; assay type: functional, Mus musculus
L1210 [14] = experiment: Percent of control growth in L1210 cells by addition of 100 uM of iron-free compound; assay type: functional, Mus musculus; method in brief: as §4
[15] = Partition ratio in 1-octanol / phosphate-buffered saline system; assay type: physicochemical; conditions: buffer; method in brief: as §3
L1210 [16] = experiment: Antiproliferative activity of compound expressed as concentration that inhibits 50% of growth of L1210 leukemic cell suspension from 24 to 48 h after compound addition; assay type: functional, cell-based; conditions: Mus musculus; method in brief: as §2
L1210 [17] = experiment: Percent viability against L1210 leukemic cells 48 hr after compound addition at 35 uM concentration; assay type: functional, Mus musculus; method in brief: as §1
V79 (Cricetulus griseus) = experiment: Tritiated thymidine uptake is estimated after incubation of 120 min with compound(50 uM) and the radiolabel
L1210 [18] = experiment: Percent of control growth in L1210 cells by addition of 5 uM of iron-free compound; assay type: functional, Mus musculus; method in brief: as §4
P388 [19] = experiment: Percent viability against P388 leukemic cells 48 hr after compound addition at 25 uM concentration; assay type: functional, Mus musculus; method in brief: as §1
L1210 [20] = experiment: Percent of control growth in L1210 cells by addition of 5 uM compound as iron(II) chelate (FeCl3); assay type: functional, Mus musculus; conditions: in the assay text read “iron(III) chelate” for “iron(II) chelate”; method in brief: as §4
P388 [21] = experiment: Antiproliferative activity of compound expressed as concentration that inhibits 50% of growth of P388 leukemic cell suspension from 24 to 48 hr after compound addition; ND= Not defined; assay type: functional, cell-based, Mus musculus; method in brief: as §2
L1210 [22] = experiment: Antiproliferative activity, concentration that inhibits 50% of growth of L1210 leukemic cell suspension from 24 to 48 hr after compound addition.; assay type: functional, cell-based; conditions: Mus musculus; method in brief: as §2
P388 [23] = experiment: Percent viability against P388 leukemic cells 48 hr after compound addition at 100 uM concentration; ND= Not defined; assay type: functional, cell-based; conditions: Mus musculus; method in brief: as §1
L1210 [24] = experiment: Percent of control growth in L1210 cells by addition of 25 uM of iron-free compound; assay type: functional, Mus musculus; method in brief: as §4
L1210 [25] = experiment: Percent viability against L1210 leukemic cells at 25 uM; assay type: functional, Mus musculus
L1210 [26] = experiment: Percent of control growth in L1210 cells by addition of 25 uM compound as […] chelate (FeCl3); assay type: functional, Mus musculus; method in brief: as §4

| Compound | Viability (L1210 [1]) [%] | IC50 (L1210 [2]) [µM] | IC50 (P388 [3]) [µM] | Viability (P388 [4]) [%] | Viability (L1210 [5]) [%] | Viability (L1210 [6]) [%] | Viability (L1210 [7]) [%] | Viability (P388 [8]) [%] | Ratio [9] | Viability (L1210 [10]) [%] | solubility [11] [µM] | Viability (L1210 [13]) [%] | Ratio [15] | further results |
| --- | --- | --- | --- | --- | --- | --- | --- | --- | --- | --- | --- | --- | --- | --- |
| NC(=O)NO [HYDROXYUREA] | 97 | 85 | 32 | 96 |  |  |  |  |  |  |  |  |  |  |
| COC(=O)C1CSC(c2ccccc2O)=N1 (centres undefined) |  | 14 | 18 |  | 87 | 36 | 99 | 85 | 11.75 | 42 | 50 (≈ 11.9 µg/mL) | 46 |  | Control of growth (L1210 [12]): 98%; Control of growth (L1210 [14]): 4% |
| O=C(O)C1CSC(c2ccccc2O)=N1 (centres undefined) |  |  | 17 |  | 92 | 81 | 94 | 77 |  | 42 | 75 (≈ 16.7 µg/mL) | 54 | 0.03 | IC50 (L1210 [16]): 25 µM |
| O=C(NCCCCN(CCCCNC(=O)C1CSC(c2ccccc2O)=N1)Cc1ccccc1)C1CSC(c2ccccc2O)=N1 (centres undefined) |  | 3 | 1 |  |  | 0 | 87 |  | 0.96 |  | 15 (≈ 9.9 µg/mL) |  |  | Viability (L1210 [17]): 6%; Control (V79 (Cricetulus griseus)): 48%; Control of growth (L1210 [18]): 22%; Viability (P388 [19]): 15%; Control of growth (L1210 [20]): 21% |
| CCOC(=N)c1ccccc1O | >99 |  |  |  |  |  |  |  |  |  |  |  |  | IC50 (P388 [21]): Not defined; IC50 (L1210 [22]): > 200 µM; Viability (P388 [23]): Not defined |
| CC(=O)N(CCCCNC(=O)C1CSC(c2ccccc2O)=N1)CCCCNC(=O)C1CSC(c2ccccc2O)=N1 (centres undefined) | 95 | 21 | 12 | 85 |  | 100 | 99 |  |  | 27 | 10 (≈ 6.12 µg/mL) | 40 | > 7 | Control of growth (L1210 [24]): 29%; Viability (L1210 [25]): 92%; Control of growth (L1210 [26]): 68% |
